ChEMBL document CHEMBL5058577, “EUbOPEN Chemogenomics Library 2 (Multiplex)” (2022)

System: HEK-293T
Assay: Multiplex assay against HEK293T
Type: toxicity, cell-based
Settings: human
Procedure, shortened: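 Hoechst33342, BioTracker Green Microtubule Cytoskeleton Dye, MitoTracker Red and Annexin V Alexa Fluor 680 were added to live cells at seeding, and imaging on a CQ1 microscope at 37°C and 5% CO2 followed compound addition. Gating by CellPathfinder machine learning separated cells into Hoechst high-intensity objects or normal cells, then normal cells into healthy, pyknosed or fragmented nuclei, then pyknosed cells into mitotic or apoptotic. Per cents of healthy-nucleus cells are reported for the tubulin, mitochondrial-mass and membrane-permeability phenotypes.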

[1] = 12 h, 1 µM, compound concentration 1 uM, replicate 1
[2] = 12 h, 1 µM, compound concentration 1 uM, replicate 2
[3] = 12 h, 10 µM, compound concentration 10 uM, replicate 1
[4] = 12 h, 10 µM, compound concentration 10 uM, replicate 2
[5] = 24 h, 1 µM, compound concentration 1 uM, replicate 1
[6] = 24 h, 1 µM, compound concentration 1 uM, replicate 2
[7] = 24 h, 10 µM, compound concentration 10 uM, replicate 1
[8] = 24 h, 10 µM, compound concentration 10 uM, replicate 2
[9] = 48 h, 1 µM, compound concentration 1 uM, replicate 1
[10] = 48 h, 1 µM, compound concentration 1 uM, replicate 2
[11] = 48 h, 10 µM, compound concentration 10 uM, replicate 1
[12] = 48 h, 10 µM, compound concentration 10 uM, replicate 2

## NCCc1cn(S(=O)(=O)c2c(Cl)nc3sccn23)c2ccccc12.O=C(O)C(=O)O
[1]
  Population Apoptotic (%): 37%
  Population Fragmented Nuclei (%): 5%
  Population Healthy Nuclei (%): 83%
  Population Hoechst High Intensity Objects (%): 7%
  Population Membrane Permeable-Phenotype (%): 0%
  Population Mitochondria Different-Phenotype (%): 53%
  Population Mitotic Cells (%): 62%
  Population Normal (%): 92%
  Population Pyknosed Nuclei (%): 11%
  Population Tubulin-Different-Phenotype (%): 40%
  Total Cell Count: 446
[2]
  Population Apoptotic (%): 52%
  Population Fragmented Nuclei (%): 8%
  Population Healthy Nuclei (%): 78%
  Population Hoechst High Intensity Objects (%): 8%
  Population Mitochondria Different-Phenotype (%): 66%
  Population Mitotic Cells (%): 47%
  Population Normal (%): 91%
  Population Pyknosed Nuclei (%): 13%
  Population Tubulin-Different-Phenotype (%): 34%
  Total Cell Count: 316
[3]
  Population Apoptotic (%): 63%
  Population Fragmented Nuclei (%): 8%
  Population Healthy Nuclei (%): 49%
  Population Hoechst High Intensity Objects (%): 22%
  Population Membrane Permeable-Phenotype (%): 0%
  Population Mitochondria Different-Phenotype (%): 96%
  Population Mitotic Cells (%): 36%
  Population Normal (%): 77%
  Population Pyknosed Nuclei (%): 42%
  Population Tubulin-Different-Phenotype (%): 88%
  Total Cell Count: 292
[4]
  Population Apoptotic (%): 64%
  Population Healthy Nuclei (%): 67%
  Population Hoechst High Intensity Objects (%): 25%
  Population Mitochondria Different-Phenotype (%): 97%
  Population Mitotic Cells (%): 35%
  Population Normal (%): 74%
  Population Pyknosed Nuclei (%): 23%
  Population Tubulin-Different-Phenotype (%): 82%
  Total Cell Count: 209
[5]
  Population Apoptotic (%): 33%
  Population Fragmented Nuclei (%): 9%
  Population Healthy Nuclei (%): 79%
  Population Hoechst High Intensity Objects (%): 6%
  Population Membrane Permeable-Phenotype (%): 1%
  Population Mitochondria Different-Phenotype (%): 28%
  Population Mitotic Cells (%): 66%
  Population Normal (%): 93%
  Population Pyknosed Nuclei (%): 11%
  Population Tubulin-Different-Phenotype (%): 26%
  Total Cell Count: 585
[6]
  Population Apoptotic (%): 41%
  Population Fragmented Nuclei (%): 12%
  Population Healthy Nuclei (%): 78%
  Population Hoechst High Intensity Objects (%): 4%
  Population Mitochondria Different-Phenotype (%): 46%
  Population Mitotic Cells (%): 58%
  Population Normal (%): 95%
  Population Pyknosed Nuclei (%): 8%
  Population Tubulin-Different-Phenotype (%): 19%
  Total Cell Count: 438
[7]
  Population Apoptotic (%): 74%
  Population Fragmented Nuclei (%): 14%
  Population Healthy Nuclei (%): 37%
  Population Hoechst High Intensity Objects (%): 34%
  Population Membrane Permeable-Phenotype (%): 2%
  Population Mitochondria Different-Phenotype (%): 83%
  Population Mitotic Cells (%): 25%
  Population Normal (%): 65%
  Population Pyknosed Nuclei (%): 48%
  Population Tubulin-Different-Phenotype (%): 44%
  Total Cell Count: 310
[8]
  Population Apoptotic (%): 75%
  Population Healthy Nuclei (%): 62%
  Population Mitochondria Different-Phenotype (%): 95%
  Population Mitotic Cells (%): 24%
  Population Pyknosed Nuclei (%): 22%
  Population Tubulin-Different-Phenotype (%): 76%
  Total Cell Count: 195
[9]
  Population Apoptotic (%): 23%
  Population Fragmented Nuclei (%): 16%
  Population Healthy Nuclei (%): 77%
  Population Hoechst High Intensity Objects (%): 3%
  Population Membrane Permeable-Phenotype (%): 0%
  Population Mitochondria Different-Phenotype (%): 22%
  Population Mitotic Cells (%): 76%
  Population Normal (%): 96%
  Population Pyknosed Nuclei (%): 6%
  Population Tubulin-Different-Phenotype (%): 19%
  Total Cell Count: 972
[10]
  Population Apoptotic (%): 47%
  Population Fragmented Nuclei (%): 12%
  Population Healthy Nuclei (%): 82%
  Population Hoechst High Intensity Objects (%): 5%
  Population Membrane Permeable-Phenotype (%): 1%
  Population Mitochondria Different-Phenotype (%): 23%
  Population Mitotic Cells (%): 52%
  Population Normal (%): 94%
  Population Pyknosed Nuclei (%): 5%
  Population Tubulin-Different-Phenotype (%): 14%
  Total Cell Count: 678
[11]
  Population Apoptotic (%): 53%
  Population Fragmented Nuclei (%): 27%
  Population Healthy Nuclei (%): 24%
  Population Hoechst High Intensity Objects (%): 62%
  Population Membrane Permeable-Phenotype (%): 11%
  Population Mitochondria Different-Phenotype (%): 74%
  Population Mitotic Cells (%): 46%
  Population Normal (%): 37%
  Population Pyknosed Nuclei (%): 47%
  Population Tubulin-Different-Phenotype (%): 55%
  Total Cell Count: 294
[12]
  Population Apoptotic (%): 78%
  Population Fragmented Nuclei (%): 19%
  Population Healthy Nuclei (%): 47%
  Population Hoechst High Intensity Objects (%): 47%
  Population Membrane Permeable-Phenotype (%): 1%
  Population Mitochondria Different-Phenotype (%): 75%
  Population Mitotic Cells (%): 21%
  Population Normal (%): 52%
  Population Pyknosed Nuclei (%): 33%
  Population Tubulin-Different-Phenotype (%): 52%
  Total Cell Count: 212
